Source: PubChem (several laboratories)
Sampled rows, rich in hits. Any-hit rate of the full collection: about 10%.
PMI activator: phosphomannose isomerase (human) activation; P34949; purified human PMI, coupled resazurin fluorescence, 20 min; stronger effect = higher value; 1 = vehicle control, 0 substrate-free wells; 0.005% of 190,000 active; AID 1214; activation factor at 20 µM;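 active = activation factor of 2 or more at 20 µM, relative to plate controls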
Target sequence (P34949 whole entry, looked up): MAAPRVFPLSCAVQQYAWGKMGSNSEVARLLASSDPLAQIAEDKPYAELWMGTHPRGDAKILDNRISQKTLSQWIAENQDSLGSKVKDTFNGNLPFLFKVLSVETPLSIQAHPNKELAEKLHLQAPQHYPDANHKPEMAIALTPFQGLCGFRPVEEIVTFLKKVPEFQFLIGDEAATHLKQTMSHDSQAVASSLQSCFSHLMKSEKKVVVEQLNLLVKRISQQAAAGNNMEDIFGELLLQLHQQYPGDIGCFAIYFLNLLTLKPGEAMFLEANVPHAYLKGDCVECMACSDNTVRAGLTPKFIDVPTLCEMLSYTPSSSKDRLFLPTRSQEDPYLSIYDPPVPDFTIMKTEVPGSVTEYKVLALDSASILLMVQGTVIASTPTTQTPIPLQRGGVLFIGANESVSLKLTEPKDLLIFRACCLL
WT yeast gro inh: growth inhibition of WT yeast, mitochondrial fusion screen; mitochondrial fusion phenotypic screen, WT strain; 2.1% of 190,000 active; inhibition, % at 10 µM; AID 1362; in the data active = inhibition above about 58%; tested in S. cerevisiae
L major viab: reduces viability of Leishmania major promastigotes | resazurin fluorescence viability | 9% of 200,000 active | inhibition, % at 10 µM | AID 1063; in the data active = inhibition above about 50%;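 note: promastigotes grown with compound for 44 hours at 28 °C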
Diaphorase act: diaphorase activation or chemical reduction counter-screen. Diaphorase/resazurin coupled assay, resorufin fluorescence, 16 min; stronger effect = higher value; 1 = vehicle wells, 0 = NADH-free wells. activation factor at 20 µM. 0.005% of 190,000 active;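 active = diaphorase activity raised at least twofold by the compound at 20 µM; inactive = activation factor below 2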
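Test system: Clostridium kluyveri diaphorase, purified enzyme. Buffer or medium: 50 mM HEPES pH 7.4 buffer plus MgCl2 and Tween 20. Also added: 0.114 mM NADH and 0.1 mM resazurin, final amounts. Dosing: compound 20 µM once, DMSO 1%. Schedule: 16 min enzyme reaction, ambient temperature. Detection: fluorescence of resorufin, 544 nm excitation, 590 nm emission.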
PMI act hi M6P: increases human PMI activity with near-saturating mannose 6-phosphate | P34949 | coupled PMI enzyme assay, resazurin fluorescence, 20 min; stronger effect = higher value; 1 = untreated enzyme, 0 = substrate-free blank | activation factor at 20 µM | 0.34% of 190,000 active;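 active = activation factor of 2 or more at 20 µM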
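Test system: human PMI in coupled enzyme assay; Input: PMI at 15 ng/mL final; Medium: HEPES buffer, pH 7.4; Schedule: 20 min incubation at room temperature; Technique: resorufin fluorescence at Ex 544/Em 590 nm; Compound: 20 µM single dose; Probe or stimulus: Near-saturating mannose-6-phosphate, 1.0 mM.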
* marks the source's active call; other numbers are inactive results; . = no result shown.

SMILES | PMI activator | WT yeast gro inh | L major viab | Diaphorase act | PMI act hi M6P
Oc1ccc(F)c2cccnc12 | 0.5 | 9 | 8 | 0.5 | 0.3
COc1ccc(C2C(C#N)=C(C)NC3=C2C(=O)CC(C)(C)C3)cc1 (centres undefined) | 1 | 5 | 1 | 0.7 | 1
CC(Oc1ccc(Cl)cc1Cl)C(=O)NCCCN1CCOCC1 (centres undefined) | 1.1 | 14 | 90* | 1.1 | 1
Cc1[nH]c2ccccc2c1CCN(Cc1cccs1)C(=S)Nc1ccccc1 | 0.9 | 56 | 36 | 0.9 | 0.9
COc1ccccc1NS(=O)(=O)c1ccc(Cl)c(NC(=O)C(C)N2C(=O)c3ccccc3C2=O)c1 (centres undefined) | 0.9 | 12 | 32 | 0.8 | 0.9
Cc1onc(-c2c(F)cccc2Cl)c1C(=O)NC(=S)NCc1cccnc1 | 0.9 | 4 | -5 | 0.8 | 1
Cc1cc(C)cc(C(=O)N2CC(=O)Nc3ccccc32)c1 | 1 | 18 | 13 | 1 | 1
Nc1cccc(C(=O)N/N=C/c2ccsc2)c1 | 0.9 | 6 | -7 | 0.9 | 0.6
CCCC(c1nnnn1C1CCCC1)N1CCN(C(=O)c2ccco2)CC1 (centres undefined) | 1 | 5 | 43 | 0.8 | 1.1
CCN1CCN(C(=O)CN(C)S(=O)(=O)c2ccc(OC)c(C)c2)CC1 | 1 | 5 | 98* | 0.9 | 1
Cc1ccc(NC(=O)[C@@H]2CCCN2S(=O)(=O)c2ccccc2C(F)(F)F)cc1S(=O)(=O)N1CCOCC1 | 1 | -22 | 98* | 0.9 | 1
Cc1ccc(C)c(OCCCCn2ccnc2)c1 | 1 | 34 | 99* | 1 | 1.1
CCOc1cc(CNCCCN2CCOCC2)cc(Br)c1OCc1ccccc1Cl | 1.1 | 78 | 101* | 1.2 | 1
CCc1ccccc1NC1=CC(=O)CC(C)(C)C1 | 1.1 | -3 | 15 | 0.8 | 1
COC(=O)Cn1c(=NC(=O)c2ccc(Cl)s2)sc2cc(C)ccc21 | 1.1 | 10 | 5 | 1.1 | 1.1
C(#Cc1ccccc1)CN1CCCCC1 | 1 | -7 | -4 | 0.9 | 1.1
O=C(NCCc1ccccc1)c1ncn[nH]1 | 0.8 | 0 | -8 | 0.9 | 0.9
C(=N\Nc1nc(Nc2ccccc2)nc(N2CCOCC2)n1)/c1c[nH]c2ccccc12 | 1.1 | -25 | 97* | 0.9 | 1.1
O=C(Cn1cnc2c(nnn2Cc2ccc(F)cc2)c1=O)NCc1ccco1 | 1 | -5 | -8 | 0.8 | 0.9
COc1ccc(/C=N/N2CCOCC2)cc1COc1ccc(F)cc1 | 0.9 | 8 | 3 | 0.9 | 0.8
COc1ccc(CCNC(=O)c2cc(-c3ccc(Cl)c(Cl)c3)oc2C)cc1 | 0.8 | 40 | 2 | 0.9 | 0.8
O=C(CNS(=O)(=O)c1ccc(Br)s1)N1CCC(N2CCCCC2)CC1 | 0.9 | 12 | 78* | 0.9 | 0.9
Cc1ccc(/C=C/C(=O)c2cc(Br)ccc2OC(=O)c2ccco2)cc1 | 0.8 | 4 | 87* | 0.9 | 0.8
CC(C)c1ccc(CNCc2ccccc2)cc1 | 1.1 | 30 | 80* | 1.1 | 1.1
CCOC(=O)c1c(/N=C/N(C)C)sc(/C=N/Nc2ccccc2)c1-c1ccccc1 | 1.5 | -28 | 95* | 0.9 | 1.5
CCN(CC)C(=O)Cn1nnc(-c2ccc(C)o2)n1 | 1.1 | -15 | -4 | 0.9 | 1.2
O=C(C1=C[C@H](C2CCCCC2)C[C@H](OCc2ccc(CO)cc2)O1)N1CCOCC1 | 1 | 6 | -6 | 0.9 | 1
COc1ccccc1/C=C\C=N\n1c(-c2ccc(Cl)cc2Cl)n[nH]c1=S | 0.8 | 65* | -5 | 0.7 | 1
CCC1Oc2ccccc2N(CC(=O)NCc2cccs2)C1=O (centres undefined) | 1.1 | 0 | 0 | 1 | 1
